The values below come from ChEMBL document CHEMBL4052757, “Bistacrines as potential antitrypanosomal agents” (Bioorg Med Chem, 2017).

Molecules are shown by their SMILES. Active and inactive are the calls of the source. The rule behind the calls is not given here. Some results are limits rather than exact numbers.

Series [1] in a line: Selectivity index, ratio of IC50 for mouse J774.1 cells to IC50 for Trypanosoma brucei brucei TC221 measured after 48 hrs. In kind it is toxicity. The following applies: J774.1 cells (versus Trypanosoma brucei brucei TC221), read-out: Ratio IC50. In outline:
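Selectivity index computed as IC50 (J774.1 macrophages, alamarBlue) divided by IC50 (T. b. brucei TC221, alamarBlue); duplicate determinations, means used.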

The next series relates to J774.1. As to the kind of experiment: Cytotoxicity against mouse J774.1 cells after 24 hrs by alamar blue assay. The series is classed as cell-based. The following applies: J774.1, 24 h.
Series [2] has as its system Trypanosoma brucei brucei. As to the kind of experiment: Antitrypanosomal activity against Trypanosoma brucei brucei TC221 after 72 hrs by alamar blue assay. In kind it is functional. The following applies: TC221, 72 h. A digest of the protocol:
(§1)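 T. b. brucei TC221 bloodstream-form proliferation measured by alamarBlue (resazurin reduced to resorufin by living cells); 48 h and 72 h read-outs. IC50 derived per Räz et al. method; each compound tested in duplicate, mean of two values.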

Series [3] relates to Trypanosoma brucei brucei. As to the kind of experiment: Antitrypanosomal activity against Trypanosoma brucei brucei TC221 after 48 hrs by alamar blue assay. The series is classed as functional. The conditions noted are these: TC221, 48 h. In outline:
as §1

The target in the next series is Rhodesain (Trypanosoma brucei rhodesiense, UniProt Q95PM0). As to the kind of experiment: Inhibition of Trypanosoma brucei rhodesiense rhodesain using Cbz-Phe-Arg-AMC as substrate measured for 10 mins by spectrofluorometric analysis.
Rhodesain, sequence (Q95PM0 whole entry): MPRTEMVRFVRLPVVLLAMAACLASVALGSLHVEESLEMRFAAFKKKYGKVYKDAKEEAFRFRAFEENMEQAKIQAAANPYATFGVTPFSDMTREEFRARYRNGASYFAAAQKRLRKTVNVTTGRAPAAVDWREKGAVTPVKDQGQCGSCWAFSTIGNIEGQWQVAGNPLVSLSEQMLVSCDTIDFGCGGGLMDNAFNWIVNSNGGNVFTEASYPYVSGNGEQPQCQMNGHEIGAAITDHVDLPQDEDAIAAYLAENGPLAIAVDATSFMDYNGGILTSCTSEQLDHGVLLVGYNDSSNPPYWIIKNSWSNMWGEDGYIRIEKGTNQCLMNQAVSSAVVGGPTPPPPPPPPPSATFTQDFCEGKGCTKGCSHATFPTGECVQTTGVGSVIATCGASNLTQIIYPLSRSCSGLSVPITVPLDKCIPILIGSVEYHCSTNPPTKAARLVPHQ
Series [4] concerns the target Rhodesain (Trypanosoma brucei rhodesiense) (UniProt Q95PM0). As to the kind of experiment: Inhibition of Trypanosoma brucei rhodesiense rhodesain at 20 uM using Cbz-Phe-Arg-AMC as substrate measured for 5 mins by spectrofluorometric analysis relative to control. In outline: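 Rhodesain in 50 mM sodium acetate pH 5.5 with 5 mM DTT, 5 mM EDTA, 200 mM NaCl; inhibitor 20 µM, substrate Cbz-Phe-Arg-AMC; AMC fluorescence (ex 380/em 460 nm) followed 5 min; activity from slopes of fluorescence vs time versus DMSO control; run in duplicate.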

Series [5] can be described thus: Inhibition of trypanothione reductase.
A further series relates to Leishmania infantum. As to the kind of experiment: Antileishmanial activity against Leishmania infantum. The series is classed as functional.
The target of series [6] is Rhodesain (Trypanosoma brucei rhodesiense) (UniProt Q95PM0). In words: Inhibition of Trypanosoma brucei rhodesiense rhodesain using Cbz-Phe-Arg-AMC as substrate by spectrofluorometric analysis.
Rhodesain (Trypanosoma brucei rhodesiense), sequence (Q95PM0 1-450): as the sequence (Q95PM0 whole entry) above
The nature of series [7]: Aqueous solubility of the compound. The following applies: buffer. The series is classed as physicochemical.
A short description of series [8]: Stability of the compound. In kind it is physicochemical.

On to `CCC1CCc2nc3ccc(Cl)cc3c(N)c2C1` (stereo not given), for which the selectivity ratio at 48 h in series [1] amounted to 3.1. Further, the IC50 came out at 8.3 µM in the series with J774.1, 3.7 µM in [2] and 2.7 µM in series [3].

Take `CC1CCc2c(nc3ccc([N+](=O)[O-])cc3c2N)C1` (stereo not given): in series [1], the selectivity ratio at 48 h was determined as 7.1. The results for the IC50 (in the series on J774.1; in [2]; in [3]) were 43.3 µM, 3.7 µM and 6.1 µM, respectively.

As for `CC1CCc2nc3ccccc3c(NCCCCCCCCCNc3c4c(nc5ccccc35)CCC(C)C4)c2C1` (stereo not given), the selectivity ratio at 48 h in [1] worked out at 11.3. Also, the IC50 against Rhodesain is 26.6 µM; with J774.1, 1.8 µM; in [2], 0.21 µM; in [3] it was 0.16 µM. Moreover, the inhibition is 68% in series [4] and “Dose-dependent effect” in series [6]. In addition, the inhibition entry in [5] was “Active”. The outcome with Leishmania infantum was Active.

Consider `Nc1c2c(nc3ccc([N+](=O)[O-])cc13)CCCC2`, for which, in series [1], the selectivity ratio at 48 h stood at 5.2. Further, the figures for the IC50 in series [2] and in [3] were 15.1 µM and 8.6 µM, respectively.

For the molecule `O=C1CCCc2nc3ccccc3c(NCCCCCCCCNc3c4c(nc5ccccc35)CCCC4=O)c21`, the solubility result in series [7] is given as “Insoluble”.

Regarding `O=C1CCCc2nc3ccccc3c(NCCCCCCCCCNc3c4c(nc5ccccc35)CCCC4=O)c21`, the solubility result in series [7] is on record as “Insoluble”.

As to `O=C1CCCc2nc3ccccc3c(NCCCCCCCNc3c4c(nc5ccccc35)CCCC4=O)c21`, in series [7], the solubility entry is reported as “Insoluble”.

Regarding `O=C1CCCc2nc3ccccc3c(NCCCCCCCCCCNc3c4c(nc5ccccc35)CCCC4=O)c21`, in series [7], the solubility entry was “Insoluble”.

Turning to `CCCCOC1CCc2nc3cc(Cl)ccc3c(NCCCCCCCCCNc3c4c(nc5cc(Cl)ccc35)CCC(OCCCC)C4)c2C1` (stereo not given), the selectivity ratio at 48 h in series [1] worked out at 20. Besides, the IC50 in the series with J774.1 is 8.6 µM; in series [2], 0.42 µM; in series [3], 0.43 µM. In [4], the inhibition amounted to 26%. Also, the inhibition entry in series [5] was “Active”. For the same molecule, the outcome in the series with Leishmania infantum was Active.

Turning to `C1=Cc2c(nc3ccccc3c2NCCCCCCCCCNc2c3c(nc4ccccc24)CCC=C3)CC1`, the selectivity ratio at 48 h in series [1] came out at 16.7. In addition, the IC50 came out at 1.6 µM in the series on J774.1, 0.25 µM in series [2] and 0.09 µM in [3]. The Stability result in series [8] is given as “Stable”. Further, the inhibition entry in [5] was “Active”. For the same molecule, in the series on Leishmania infantum, the outcome was Active.

As for `CC1(C)CCc2c(nc3cc(Cl)ccc3c2NCCCCCCNc2c3c(nc4cc(Cl)ccc24)CC(C)(C)CC3)C1`, the selectivity ratio at 48 h in [1] was 2.7. In addition, the IC50 was determined as 26.6 µM at Rhodesain, 1.7 µM in the series on J774.1, 0.72 µM in series [2] and 0.64 µM in series [3]. Moreover, the inhibition in series [4] was 64%; in series [6], “Dose-dependent effect”. Also, the inhibition result in series [5] was “Active”. For the same molecule, in the series on Leishmania infantum, the outcome was Active.

As to `COc1ccc2nc3c(c(NCCCCCCCCCNc4c5c(nc6ccc(OC)cc46)CCCC5)c2c1)CCCC3`, the selectivity ratio at 48 h in series [1] was 10.6. The IC50 turned out to be 18.1 µM on Rhodesain, 0.14 µM in series [2] and 0.12 µM in series [3]. For the same molecule, the figures for the inhibition in series [4] and in series [6] were 82% and “Dose-dependent effect”, respectively. Also, the inhibition entry in series [5] is “Active”. Also, the result in the series with Leishmania infantum was Active.

On to `CC1CCc2nc3cc(Cl)ccc3c(N)c2C1` (stereo not given), for which the selectivity ratio at 48 h in [1] came to 6.9. The IC50 in the series on J774.1 was determined as 41.2 µM; in series [2], 13.4 µM; in series [3], 6 µM.

`CC1CCc2nc3ccc([N+](=O)[O-])cc3c(N)c2C1` (stereo not given): the selectivity ratio at 48 h in series [1] is 14.5. Moreover, the IC50 in the series with J774.1 came out at 46.4 µM; in series [2], 4.8 µM; in series [3] it was 3.2 µM.

Take `N=C(N)c1ccc(OCCCCCOc2ccc(C(=N)N)cc2)cc1` [PENTAMIDINE]: the selectivity ratio at 48 h in series [1] was 7280. The IC50 in the series with J774.1 was determined as 38.6 µM; in [3], 0.0053 µM.

For `CCCC1CCc2nc3ccc(Cl)cc3c(N)c2C1` (stereo not given), the selectivity ratio at 48 h in series [1] stood at 3.1. Besides, the results for the concentration for half-maximal inhibition (IC50) in series [2] and in [3] were 3.4 µM and 2.7 µM, respectively.

Consider `C1=Cc2c(nc3ccccc3c2NCCCCCCCCNc2c3c(nc4ccccc24)CCC=C3)CC1`, for which, in series [1], the selectivity ratio at 48 h turned out to be 21.3. Further, the IC50 in the series on J774.1 was 1.7 µM; in series [2], 0.25 µM; in series [3], 0.08 µM. In addition, in series [8], the Stability result is “Stable”. The inhibition entry in [5] was “Active”. Besides, the result with Leishmania infantum was Active.

In the case of `C1=Cc2c(nc3ccccc3c2NCCCCCCNc2c3c(nc4ccccc24)CCC=C3)CC1`, the selectivity ratio at 48 h in series [1] amounted to 3.5. Further, the IC50 with J774.1 is 1.8 µM; in [2] it was 0.7 µM; in series [3], 0.51 µM. Moreover, the Stability entry in series [8] is “Stable”. Further, the inhibition result in [5] was “Active”. For the same molecule, the outcome in the series with Leishmania infantum was Active.

Take `Nc1c2c(nc3ccccc13)CCCC2` [TACRINE]: in series [1], the selectivity ratio at 48 h was more than 6.8. The IC50 in series [2] came out at 18.4 µM; in series [3] it was 14.6 µM.

Take `C1=Cc2c(nc3ccccc3c2NCCCCCCCCCCNc2c3c(nc4ccccc24)CCC=C3)CC1`: the selectivity ratio at 48 h in series [1] turned out to be 33.4. Besides, the IC50 was determined as 9.7 µM with J774.1, 0.88 µM in [2] and 0.29 µM in series [3]. Also, the Stability result in series [8] is “Stable”. Moreover, in series [5], the inhibition entry was “Active”. In the series on Leishmania infantum, the outcome was Active.

As for `CC1CCc2nc3ccc(Cl)cc3c(N)c2C1` (stereo not given), in series [1], the selectivity ratio at 48 h is 11.2. The IC50 was 43.8 µM with J774.1, 10.3 µM in series [2] and 3.9 µM in [3].

For the molecule `CC1CCc2c(nc3ccccc3c2N)C1` (stereo not given), in series [1], the selectivity ratio at 48 h turned out to be 3.1. Also, the IC50 in the series on J774.1 came out at 45 µM; in series [2], 17.6 µM; in series [3] it was 14.5 µM.

For the molecule `Nc1c2c(nc3cc(Cl)ccc13)CCCC2`, the selectivity ratio at 48 h in series [1] is 3.3. Moreover, the half-inhibitory concentration (IC50) turned out to be 41 µM in the series on J774.1, 17.1 µM in series [2] and 12.6 µM in series [3].

Take `c1ccc2c(NCCCCCCCCCCNc3c4c(nc5ccccc35)CCCC4)c3c(nc2c1)CCCC3`: the selectivity ratio at 48 h in [1] worked out at 15. For the same molecule, the half-inhibitory concentration (IC50) in series [2] is 0.15 µM; in [3], 0.12 µM. Also, the inhibition entry in [5] is “Active”. In the series on Leishmania infantum, the result was Active.

Turning to `O=C1CCCc2nc3ccccc3c(NCCCCCCNc3c4c(nc5ccccc35)CCCC4=O)c21`, the solubility result in series [7] was “Insoluble”.

`CCCC1CCc2nc3cc(Cl)ccc3c(N)c2C1` (stereo not given): in [1], the selectivity ratio at 48 h turned out to be 3.2. Further, the IC50 is 8.4 µM with J774.1, 3.4 µM in [2] and 2.6 µM in series [3].

Turning to `c1ccc2c(NCCCCCNc3c4c(nc5ccccc35)CCCC4)c3c(nc2c1)CCCC3`, the IC50 in series [2] stood at 6.4 µM; in series [3], 5.2 µM. Moreover, the inhibition in series [4] came out at 9%. Also, the result in the series with Leishmania infantum was Active.

For the molecule `CC1CCc2nc3ccccc3c(N)c2C1` (stereo not given), the selectivity ratio at 48 h in series [1] came out at 2.8. The results for the IC50 (with J774.1; in series [2]; in series [3]) were 44.9 µM, 18.1 µM and 15.8 µM, respectively.

For the molecule `CCOC1CCc2nc3cc(Cl)ccc3c(NCCCCCCCCCNc3c4c(nc5cc(Cl)ccc35)CCC(OCC)C4)c2C1` (stereo not given), the selectivity ratio at 48 h in series [1] stood at 2.8. The IC50 against Rhodesain is 13.3 µM; in the series with J774.1 it was 1.7 µM; in series [2], 0.71 µM; in [3], 0.63 µM. The inhibition in [4] was 89%; in series [6], “Dose-dependent effect”. Further, in series [5], the inhibition result was “Active”. In addition, the outcome in the series on Leishmania infantum was Active.

In the case of `Nc1c2c(nc3ccccc13)CCCC2=O`, in [1], the selectivity ratio at 48 h was more than 6.8. Moreover, the IC50 in the series on J774.1 was more than 100 µM; in series [2], 18 µM; in series [3] it was 14.6 µM.

Regarding `Nc1c2c(nc3ccc(Cl)cc13)CCCC2`, the selectivity ratio at 48 h in [1] came out at 3.6. Besides, the IC50 in series [2] amounted to 16.5 µM; in series [3], 12 µM.

On to `CCCC1CCc2nc3ccccc3c(N)c2C1` (stereo not given), for which the selectivity ratio at 48 h in series [1] came to 16.5. In addition, the results for the IC50 in series [2] and in series [3] were 3.5 µM and 2.6 µM, respectively.

On to `CCC1CCc2nc3cc(Cl)ccc3c(N)c2C1` (stereo not given), for which the selectivity ratio at 48 h in [1] came to 8.7. The IC50 with J774.1 was 24.4 µM; in [2] it was 3.5 µM; in series [3], 2.8 µM.

In the case of `CCC1CCc2nc3ccccc3c(N)c2C1` (stereo not given), the selectivity ratio at 48 h in series [1] turned out to be 3.5. For the same molecule, the IC50 with J774.1 was 43.6 µM; in series [2], 17.2 µM; in series [3], 12.3 µM.
